In brackets after ≈: the same amount, converted by molar mass. Activity calls are given as the source filed them. The calls are words filed in the database; no cut-off is given here.
What was measured:
[1] = system: Schizosaccharomyces pombe; test: Antimicrobial activity against Schizosaccharomyces pombe L972 h-; format: functional
Aspergillus niger = test: Antifungal activity against Aspergillus niger ATCC 6275; format: functional
Penicillium chrysogenum = test: Antifungal activity against Penicillium chrysogenum IFO 4626; format: functional
Micrococcus luteus = test: Antibacterial activity against Micrococcus luteus IFO 3333; format: functional
How it was run: (§1)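 MIC by serial twofold broth dilution; bacteria grown in 3% nutrient broth at 37 °C, read after 24 h of cultivation.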

Mucor mucedo = test: Antifungal activity against Mucor mucedo IFO 7684; format: functional
Bacillus subtilis = test: Antibacterial activity against Bacillus subtilis IFO 3007; format: functional; how it was run: as §1
Candida albicans = test: Antimicrobial activity against Candida albicans IFO 1061; format: functional
Saccharomyces cerevisiae [2] = test: Antimicrobial activity against Saccharomyces cerevisiae IFO 0203; format: functional
Escherichia coli = test: Antibacterial activity against Escherichia coli IFO 2545; format: functional; how it was run: as §1
[3] = system: Schizosaccharomyces pombe; test: Antimicrobial activity against Schizosaccharomyces pombe IFO 0342; format: functional
[4] = system: Schizosaccharomyces pombe; test: Antimicrobial activity against Schizosaccharomyces pombe SA21 h+; format: functional
Rhizopus arrhizus = test: Antifungal activity against Rhizopus oryzae IFO 4766; format: functional
Saccharomyces cerevisiae [5] = test: Antimicrobial activity against Saccharomyces cerevisiae X2180 1A; format: functional
Rhodotorula mucilaginosa = test: Antimicrobial activity against Rhodotorula mucilaginosa IFO 0001; format: functional
Saccharomyces cerevisiae [6] = test: ROS production in Saccharomyces cerevisiae cells at lethal concentration; format: functional, organism-based
How it was run: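 S. cerevisiae cells (10^7 cells/ml) preloaded with 40 µM DCFH-DA in YPD medium, 30 °C, 60 min. Then exposed to compound in YPD at 30 °C for 60 min, washed and resuspended in phosphate-buffered saline. Fluorescence of 10^7 cells read at excitation 480 nm, emission 530 nm. Intensity reported directly as arbitrary units.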

Saccharomyces cerevisiae [7] = test: ROS production in Saccharomyces cerevisiae cells at 10 uM; format: functional, organism-based
How it was run: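 Yeast cells (10^7 cells/ml) preloaded with 40 µM DCFH-DA in YPD at 30 °C for 60 min, then exposed to compound in YPD at 30 °C for 60 min. Cells washed and resuspended in PBS. Fluorescence read at ex 480/em 530 nm and given in arbitrary units.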

| SMILES | MIC [1] [µM] | MIC (Aspergillus niger) [µM] | MIC (Penicillium chrysogenum) [µM] | MIC (Micrococcus luteus) [µM] | MIC (Mucor mucedo) [µM] | MIC (Bacillus subtilis) [µM] | MIC (Candida albicans) [µM] | MIC (Saccharomyces cerevisiae [2]) [µM] | MIC (Escherichia coli) [µM] | MIC [3] [µM] | MIC [4] [µM] | MIC (Rhizopus arrhizus) [µM] | MIC (Saccharomyces cerevisiae [5]) [µM] | MIC (Rhodotorula mucilaginosa) [µM] | Activity (Saccharomyces cerevisiae [6]) | Activity (Saccharomyces cerevisiae [7]) |
| --- | --- | --- | --- | --- | --- | --- | --- | --- | --- | --- | --- | --- | --- | --- | --- | --- |
| CCCC/N=C(\N)NC | > 400 | > 400 | 100 (≈ 12.9 µg/mL) | > 400 | > 400 | > 400 | > 400 | > 400 | 400 (≈ 51.7 µg/mL) | > 400 | > 400 | > 400 | > 400 | > 400 |  |  |
| C/N=C(/N)NCCCCCCCCCCCCO | > 400 | > 400 | > 400 | > 400 | > 400 | > 400 | > 400 | > 400 | > 400 | > 400 | > 400 | > 400 | > 400 | > 400 |  |  |
| C[C@@H]1[C@H](O)[C@@H](C)/C=C/C=C/C=C/C=C/C=C/C=C/C=C/[C@H](O[C@@H]2O[C@H](C)[C@@H](O)[C@H](N)[C@@H]2O)C[C@@H]2O[C@](O)(C[C@@H](O)C[C@@H](O)[C@H](O)CC[C@@H](O)C[C@@H](O)CC(=O)O[C@H]1C)C[C@H](O)[C@H]2C(=O)O |  |  |  |  |  |  |  |  |  |  |  |  |  |  |  | inactive |
| C/N=C(/N)NCCC/C=C/CCC[C@H](C)C[C@H](C)[C@H]1OC(=O)C(C)C(O)/C=C/C(C)C(O)CC(O)C(C)C(O)CCC(C)C(O)CC2(O)OC(CC(OC(=O)CC(=O)O)CC(O)CC(O)C(C)C(O)/C=C/C=C/C1C)CC(O)C2O (stereo not given in full) [NIPHIMYCIN] | 2 (≈ 2.28 µg/mL) | 2 (≈ 2.28 µg/mL) | 1 (≈ 1.14 µg/mL) |  | 10 (≈ 11.4 µg/mL) | 5 (≈ 5.71 µg/mL) | 2 (≈ 2.28 µg/mL) |  |  |  |  | 1 (≈ 1.14 µg/mL) | 5 (≈ 5.71 µg/mL) | 2 (≈ 2.28 µg/mL) | Active |  |
| CNC(=N)NCCCCCCCCCCCC(=O)OC | 400 (≈ 114 µg/mL) | 200 (≈ 57.1 µg/mL) | 200 (≈ 57.1 µg/mL) | > 400 | > 400 | 400 (≈ 114 µg/mL) | > 400 | > 400 | 400 (≈ 114 µg/mL) | 400 (≈ 114 µg/mL) | 400 (≈ 114 µg/mL) | > 400 | > 400 | 200 (≈ 57.1 µg/mL) |  |  |
| CCCCCCCC/N=C(\N)NC | 200 (≈ 37.1 µg/mL) | > 400 | 100 (≈ 18.5 µg/mL) | > 400 | > 400 | > 400 | > 400 | > 400 | 400 (≈ 74.1 µg/mL) | 400 (≈ 74.1 µg/mL) | 400 (≈ 74.1 µg/mL) | > 400 | > 400 | > 400 |  |  |

Continued, in another order:

| MIC [1] [µM] | MIC (Aspergillus niger) [µM] | MIC (Penicillium chrysogenum) [µM] | MIC (Micrococcus luteus) [µM] | MIC (Mucor mucedo) [µM] | MIC (Bacillus subtilis) [µM] | MIC (Candida albicans) [µM] | MIC (Saccharomyces cerevisiae [2]) [µM] | MIC (Escherichia coli) [µM] | MIC [3] [µM] | MIC [4] [µM] | MIC (Rhizopus arrhizus) [µM] | MIC (Saccharomyces cerevisiae [5]) [µM] | MIC (Rhodotorula mucilaginosa) [µM] | SMILES | Activity (Saccharomyces cerevisiae [6]) | Activity (Saccharomyces cerevisiae [7]) |
| --- | --- | --- | --- | --- | --- | --- | --- | --- | --- | --- | --- | --- | --- | --- | --- | --- |
| 50 (≈ 12.1 µg/mL) | 50 (≈ 12.1 µg/mL) | 25 (≈ 6.04 µg/mL) | > 400 | 50 (≈ 12.1 µg/mL) | 25 (≈ 6.04 µg/mL) | 400 (≈ 96.6 µg/mL) | 100 (≈ 24.1 µg/mL) | 50 (≈ 12.1 µg/mL) | 50 (≈ 12.1 µg/mL) | 50 (≈ 12.1 µg/mL) | 200 (≈ 48.3 µg/mL) | 100 (≈ 24.1 µg/mL) | 50 (≈ 12.1 µg/mL) | CCCCCCCCCCCC/N=C(\N)NC |  |  |
| 200 (≈ 54.3 µg/mL) | > 400 | 400 (≈ 109 µg/mL) | 400 (≈ 109 µg/mL) | 400 (≈ 109 µg/mL) | 100 (≈ 27.1 µg/mL) | 400 (≈ 109 µg/mL) | > 400 | 400 (≈ 109 µg/mL) | 200 (≈ 54.3 µg/mL) | 200 (≈ 54.3 µg/mL) | > 400 | 400 (≈ 109 µg/mL) | 200 (≈ 54.3 µg/mL) | C/N=C(/N)NCCCCCCCCCCCC(=O)O |  |  |
| 12.5 (≈ 3.72 µg/mL) | 25 (≈ 7.44 µg/mL) | 6.25 (≈ 1.86 µg/mL) | > 400 | 12.5 (≈ 3.72 µg/mL) | 12.5 (≈ 3.72 µg/mL) | 200 (≈ 59.5 µg/mL) | 50 (≈ 14.9 µg/mL) | 50 (≈ 14.9 µg/mL) | 25 (≈ 7.44 µg/mL) | 12.5 (≈ 3.72 µg/mL) | 50 (≈ 14.9 µg/mL) | 100 (≈ 29.8 µg/mL) | 12.5 (≈ 3.72 µg/mL) | CCCCCCCCCCCCCCCC/N=C(\N)NC | Active |  |

— ChEMBL document CHEMBL1139668, “Structure-activity relationship studies on niphimycin, a guanidylpolyol macrolide antibiotic. Part 1: The role of the N-methyl-N''-alkylguanidinium moiety” (2006)
